The text below walks through data of ChEMBL document CHEMBL1154352, “Toll-like receptor 7 selective synthetic oligoribonucleotide agonists: synthesis and structure-activity relationship studies” (J Med Chem, 2009).

Each structure is given as a SMILES string. Active and inactive are the calls of the source. The calls are words filed in the database; no cut-off is given here.

Assay [1] deals with T1, Toll-like receptor 7 (Homo sapiens) (UniProt Q9NYK1).
T1 sequence (whole entry): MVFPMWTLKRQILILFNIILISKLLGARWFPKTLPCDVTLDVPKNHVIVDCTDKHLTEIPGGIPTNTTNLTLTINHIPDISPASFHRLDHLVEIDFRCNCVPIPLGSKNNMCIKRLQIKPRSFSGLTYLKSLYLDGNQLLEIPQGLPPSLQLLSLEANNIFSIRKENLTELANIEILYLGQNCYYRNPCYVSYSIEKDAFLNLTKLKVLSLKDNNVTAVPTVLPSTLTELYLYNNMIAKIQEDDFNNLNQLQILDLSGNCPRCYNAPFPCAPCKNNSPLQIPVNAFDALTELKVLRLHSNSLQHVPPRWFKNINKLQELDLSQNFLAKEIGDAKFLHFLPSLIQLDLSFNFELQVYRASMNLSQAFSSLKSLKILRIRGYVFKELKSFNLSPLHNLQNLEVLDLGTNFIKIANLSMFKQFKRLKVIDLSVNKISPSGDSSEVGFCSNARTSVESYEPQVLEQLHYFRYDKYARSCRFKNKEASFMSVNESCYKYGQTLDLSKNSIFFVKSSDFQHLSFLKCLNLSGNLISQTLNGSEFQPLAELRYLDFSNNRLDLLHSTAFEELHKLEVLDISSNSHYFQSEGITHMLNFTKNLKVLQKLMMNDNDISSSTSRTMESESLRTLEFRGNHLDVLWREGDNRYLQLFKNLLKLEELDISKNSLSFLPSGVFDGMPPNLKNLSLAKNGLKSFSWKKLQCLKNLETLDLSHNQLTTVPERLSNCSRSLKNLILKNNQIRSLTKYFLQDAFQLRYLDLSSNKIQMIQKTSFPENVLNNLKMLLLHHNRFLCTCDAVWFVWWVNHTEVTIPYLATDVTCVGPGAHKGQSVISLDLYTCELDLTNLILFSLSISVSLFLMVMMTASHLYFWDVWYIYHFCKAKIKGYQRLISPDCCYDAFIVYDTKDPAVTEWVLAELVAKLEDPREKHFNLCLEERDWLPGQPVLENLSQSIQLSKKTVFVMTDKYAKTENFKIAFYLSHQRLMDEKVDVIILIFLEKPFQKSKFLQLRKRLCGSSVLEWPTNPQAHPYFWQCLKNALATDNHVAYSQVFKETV
Kind of assay: Activation of human TLR7 expressed in HEK293XL assessed as induction of NF-kappaB activity by reporter gene assay. In short, it runs like this: (§1)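 HEK293 cells stably expressing human TLR7 or TLR8, transiently transfected with SEAP reporter plasmid; medium replaced, SIMRA compounds added, 18 h incubation. Supernatant SEAP measured by QuantiBlue; expressed as fold increase in NF-κB activity over PBS control. Tabulated data at 50 μg/mL, representative of three independent experiments.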

Assay [2] has as its target T2, Toll-like receptor 8 (Homo sapiens) (UniProt Q9NR97).
T2 sequence (whole entry): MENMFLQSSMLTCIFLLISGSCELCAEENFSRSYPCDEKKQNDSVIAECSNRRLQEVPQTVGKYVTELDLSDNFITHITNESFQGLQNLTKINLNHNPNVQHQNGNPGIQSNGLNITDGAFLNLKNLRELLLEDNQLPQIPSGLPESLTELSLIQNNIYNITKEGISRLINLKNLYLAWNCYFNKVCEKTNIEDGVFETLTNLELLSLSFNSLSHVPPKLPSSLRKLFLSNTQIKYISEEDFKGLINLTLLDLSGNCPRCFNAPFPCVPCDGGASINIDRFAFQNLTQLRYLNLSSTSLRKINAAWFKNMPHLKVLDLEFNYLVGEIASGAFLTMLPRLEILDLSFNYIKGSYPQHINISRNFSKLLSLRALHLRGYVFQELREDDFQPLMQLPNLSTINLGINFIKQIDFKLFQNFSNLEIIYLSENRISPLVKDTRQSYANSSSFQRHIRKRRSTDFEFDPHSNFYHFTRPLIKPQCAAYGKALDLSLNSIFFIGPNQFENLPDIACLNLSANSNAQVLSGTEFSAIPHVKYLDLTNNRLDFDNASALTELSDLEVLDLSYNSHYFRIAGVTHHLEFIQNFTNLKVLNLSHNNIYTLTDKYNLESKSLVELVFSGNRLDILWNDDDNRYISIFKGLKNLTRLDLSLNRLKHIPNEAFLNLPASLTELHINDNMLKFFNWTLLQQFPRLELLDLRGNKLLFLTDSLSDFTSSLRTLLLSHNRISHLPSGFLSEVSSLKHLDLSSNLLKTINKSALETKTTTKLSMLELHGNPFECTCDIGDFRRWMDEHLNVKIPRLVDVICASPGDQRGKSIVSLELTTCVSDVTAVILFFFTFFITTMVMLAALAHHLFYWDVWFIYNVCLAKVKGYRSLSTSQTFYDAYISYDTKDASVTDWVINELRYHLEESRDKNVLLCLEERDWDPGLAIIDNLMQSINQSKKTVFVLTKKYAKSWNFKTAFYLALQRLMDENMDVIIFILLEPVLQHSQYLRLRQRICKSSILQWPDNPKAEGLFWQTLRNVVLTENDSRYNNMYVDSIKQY
In words: Activation of human TLR8 expressed in HEK293XL assessed as induction of NF-kappaB activity by reporter gene assay. An outline of the steps: as §1

For the molecule `Nc1ccn([C@@H]2O[C@H](COP(=O)(S)O[C@H]3[C@@H](O)[C@H](n4cnc5c(N)ncnc54)O[C@@H]3CO)[C@@H](OP(=O)(S)OC[C@H]3O[C@@H](n4ccc(=O)[nH]c4=O)[C@H](O)[C@@H]3OP(=O)(S)OC[C@H]3O[C@@H](n4ccc(=O)[nH]c4=O)[C@H](O)[C@@H]3OP(=O)(S)OC[C@H]3O[C@@H](n4ccc5c(=O)[nH]c(N)nc54)[C@H](O)[C@@H]3OP(=O)(S)OC[C@H]3O[C@@H](n4cnc5c(N)ncnc54)[C@H](O)[C@@H]3OP(=O)(S)OC[C@H]3O[C@@H](n4ccc(N)nc4=O)[C@H](O)[C@@H]3OP(=O)(S)OC[C@H]3O[C@@H](n4ccc5c(=O)[nH]c(N)nc54)[C@H](O)[C@@H]3OP(=O)(S)OC[C@H]3O[C@@H](n4cnc5c(N)ncnc54)[C@H](O)[C@@H]3OP(=O)(S)OC[C@H]3O[C@@H](n4ccc(=O)[nH]c4=O)[C@H](O)[C@@H]3OP(=O)(S)OC[C@H]3O[C@@H](n4ccc(=O)[nH]c4=O)[C@H](O)[C@@H]3OP(=O)(S)OCC(O)COP(=O)(S)O[C@H]3[C@@H](O)[C@H](n4ccc(=O)[nH]c4=O)O[C@@H]3COP(=O)(S)O[C@H]3[C@@H](O)[C@H](n4ccc(=O)[nH]c4=O)O[C@@H]3COP(=O)(S)O[C@H]3[C@@H](O)[C@H](n4cnc5c(N)ncnc54)O[C@@H]3COP(=O)(S)O[C@H]3[C@@H](O)[C@H](n4ccc5c(=O)[nH]c(N)nc54)O[C@@H]3COP(=O)(S)O[C@H]3[C@@H](O)[C@H](n4ccc(N)nc4=O)O[C@@H]3COP(=O)(S)O[C@H]3[C@@H](O)[C@H](n4cnc5c(N)ncnc54)O[C@@H]3COP(=O)(S)O[C@H]3[C@@H](O)[C@H](n4ccc5c(=O)[nH]c(N)nc54)O[C@@H]3COP(=O)(S)O[C@H]3[C@@H](O)[C@H](n4ccc(=O)[nH]c4=O)O[C@@H]3COP(=O)(S)O[C@H]3[C@@H](O)[C@H](n4ccc(=O)[nH]c4=O)O[C@@H]3COP(=O)(S)O[C@H]3[C@@H](O)[C@H](n4ccc(N)nc4=O)O[C@@H]3COP(=O)(S)O[C@H]3[C@@H](O)[C@H](n4cnc5c(N)ncnc54)O[C@@H]3CO)[C@H]2O)c(=O)n1` (some centres undefined), the result in assay [1] and in assay [2] was Active.
Take `Nc1ccn([C@@H]2O[C@H](COP(=O)(S)O[C@H]3[C@@H](O)[C@H](n4cnc5c(N)ncnc54)O[C@@H]3CO)[C@@H](OP(=O)(S)OC[C@H]3O[C@@H](n4ccc(=O)[nH]c4=O)[C@H](O)[C@@H]3OP(=O)(S)OC[C@H]3O[C@@H](n4ccc(=O)[nH]c4=O)[C@H](O)[C@@H]3OP(=O)(S)OC[C@H]3O[C@@H](n4ccc5c(=O)[nH]c(N)nc54)[C@H](O)[C@@H]3OP(=O)(S)OC[C@H]3O[C@@H](n4cnc5c(N)ncnc54)[C@H](O)[C@@H]3OP(=O)(S)OC[C@H]3O[C@@H](n4cnc5c(N)ncnc54)[C@H](O)[C@@H]3OP(=O)(S)OC[C@H]3O[C@@H](n4ccc5c(=O)[nH]c(N)nc54)[C@H](O)[C@@H]3OP(=O)(S)OC[C@H]3O[C@@H](n4ccc(N)nc4=O)[C@H](O)[C@@H]3OP(=O)(S)OC[C@H]3O[C@@H](n4ccc(=O)[nH]c4=O)[C@H](O)[C@@H]3OP(=O)(S)OC[C@H]3O[C@@H](n4ccc(=O)[nH]c4=O)[C@H](O)[C@@H]3OP(=O)(S)OCC(O)COP(=O)(S)O[C@H]3[C@@H](O)[C@H](n4ccc(=O)[nH]c4=O)O[C@@H]3COP(=O)(S)O[C@H]3[C@@H](O)[C@H](n4ccc(=O)[nH]c4=O)O[C@@H]3COP(=O)(S)O[C@H]3[C@@H](O)[C@H](n4ccc(N)nc4=O)O[C@@H]3COP(=O)(S)O[C@H]3[C@@H](O)[C@H](n4ccc5c(=O)[nH]c(N)nc54)O[C@@H]3COP(=O)(S)O[C@H]3[C@@H](O)[C@H](n4cnc5c(N)ncnc54)O[C@@H]3COP(=O)(S)O[C@H]3[C@@H](O)[C@H](n4cnc5c(N)ncnc54)O[C@@H]3COP(=O)(S)O[C@H]3[C@@H](O)[C@H](n4ccc5c(=O)[nH]c(N)nc54)O[C@@H]3COP(=O)(S)O[C@H]3[C@@H](O)[C@H](n4ccc(=O)[nH]c4=O)O[C@@H]3COP(=O)(S)O[C@H]3[C@@H](O)[C@H](n4ccc(=O)[nH]c4=O)O[C@@H]3COP(=O)(S)O[C@H]3[C@@H](O)[C@H](n4ccc(N)nc4=O)O[C@@H]3COP(=O)(S)O[C@H]3[C@@H](O)[C@H](n4cnc5c(N)ncnc54)O[C@@H]3CO)[C@H]2O)c(=O)n1` (some centres undefined): the outcome in assay [1] and in assay [2] was Active.
